Article PMC3158287 (Nature chemical biology, 2011)
Changes are numbered by the printed parent chain.

Experiments:
[1] = tested on: HCT-116 p21^−/− cells stably transfected with shOSBP or shNT; assay: OSBP shRNA knockdown and dose-shift experiment; format: cell-based, human; conditions: 72 h
Method in brief: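 HCT-116 p21−/− cells were stably transfected with OSBP-targeting or nontargeting shRNA in the pSIREN-RetroQ vector. […] Values are mean ± s.d. of 3–4 experiments, compared with shNT cells by two-tailed Student's t-test.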

human cancer cell lines [2] = conditions: cited from earlier work
OSBP^M446W = target: T1, OSBP^M446W (Homo sapiens, UniProt P22059, M446W); assay: [3H]25-OHC binding assay, OSBP M446W mutant
T1 sequence (P22059 1-807 M446W): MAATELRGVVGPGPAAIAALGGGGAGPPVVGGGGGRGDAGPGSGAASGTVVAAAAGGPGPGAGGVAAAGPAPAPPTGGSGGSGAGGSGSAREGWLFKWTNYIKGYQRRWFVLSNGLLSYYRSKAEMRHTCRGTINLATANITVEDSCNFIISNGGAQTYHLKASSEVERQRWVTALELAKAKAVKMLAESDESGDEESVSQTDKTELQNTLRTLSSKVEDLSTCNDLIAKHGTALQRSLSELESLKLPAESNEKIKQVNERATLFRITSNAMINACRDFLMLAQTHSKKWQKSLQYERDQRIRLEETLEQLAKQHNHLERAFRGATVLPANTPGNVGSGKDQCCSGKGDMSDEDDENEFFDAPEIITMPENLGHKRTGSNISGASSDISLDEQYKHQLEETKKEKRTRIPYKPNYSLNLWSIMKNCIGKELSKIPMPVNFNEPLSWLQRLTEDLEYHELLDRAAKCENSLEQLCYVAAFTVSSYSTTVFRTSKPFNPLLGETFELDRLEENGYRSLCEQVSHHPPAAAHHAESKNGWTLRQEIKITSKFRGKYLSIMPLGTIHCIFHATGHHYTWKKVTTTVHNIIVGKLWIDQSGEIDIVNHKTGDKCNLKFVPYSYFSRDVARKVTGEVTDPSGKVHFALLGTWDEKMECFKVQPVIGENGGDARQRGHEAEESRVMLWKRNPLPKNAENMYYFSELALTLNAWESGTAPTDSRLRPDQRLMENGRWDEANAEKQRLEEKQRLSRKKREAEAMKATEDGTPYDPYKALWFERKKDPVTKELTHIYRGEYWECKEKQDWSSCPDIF

HCT-116 p21^−/− cells [3] = assay: Cell viability assay, HCT-116 p21-/-; format: cell-based, human; conditions: GI50 after 48 h
Method in brief: (§1)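 HCT-116 p21+/+ and p21−/− cells were seeded in 96-well plates and rested 24 h. A time-zero plate was read with CellTiter-Blue (resazurin) after 90 min at 37 °C, fluorescence 544 nm ex / 590 nm em. Serially diluted test compound was added as 4× solution. Viability was re-read at 48 h and GI50 derived. For coadministration, 10 μM 25-OHC was added with test compound at 250 nM or 10 nM.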

OSBP [4] = target: T2, OSBP (Homo sapiens, UniProt P22059); assay: OSBP localization by immunofluorescence microscopy, HCT-116; format: cell-based; conditions: HCT-116 cells, 4 h; 5 μM schweinfurthin A, 10 nM OSW-1, 20 nM cephalostatin 1
T2 sequence (P22059 1-807): T1 sequence (P22059 1-807 M446W) with W446M
Method in brief: (§2)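 Cells on coverslips were grown 72 h, then given test compound or vehicle (4 h for HCT-116). They were fixed 10 min in 3.7% formaldehyde/PBS and permeabilised 5 min in 0.5% Triton X-100. Blocking used Image-iT FX, then 1% BSA/PBS. Rabbit anti-OSBP (N-terminus) and mouse anti-p230 were applied overnight at 4 °C, then Alexa Fluor secondaries for 60 min with Hoechst 33258. Imaging was by confocal microscopy.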

OSBP [5] = target: T2, OSBP; assay: OSBP protein levels by western blotting; format: cell-based; conditions: HCT-116 cells
Method in brief: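 HCT-116 cells were treated with test compound at 50 nM or 10 nM over a time course including 24 h. Some samples also received proteasome inhibitor MG-132 or lactacystin. OSBP was measured by western blotting with polyclonal rabbit anti-OSBP (N-terminus) antibody. Data are n = 3, compared with vehicle-treated cells by two-tailed Student's t-test.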

HCT-116 cells = assay: Suppression of antiproliferative activity by 25-OHC coadministration; format: cell-based, human
Method in brief: as §1

[6] = tested on: HeLa cells overexpressing wild-type OSBP; assay: Overexpression-viability assay, wild-type OSBP-Myc-His; format: cell-based, human; conditions: 48 h, versus lacZ
OSBP^V582M = target: T3, OSBP^V582M (Homo sapiens, UniProt P22059, V582M); assay: [3H]25-OHC binding assay, OSBP V582M mutant
T3 sequence (P22059 1-807 V582M): T1 sequence (P22059 1-807 M446W) with W446M, V582M

OSBP [7] = target: T2, OSBP; assay: OSBP localization by immunofluorescence microscopy, A549; format: cell-based; conditions: A549 cells
Method in brief: as §2

CERT = CERT protein amount in treated cells; format: cell-based, human; conditions: GI90 concentration, HCT-116 or A549 cells
[8] = tested on: HeLa cells overexpressing ORP4L; assay: Overexpression-viability assay, ORP4L-Myc-His; format: cell-based, human; conditions: 48 h, versus lacZ
[9] = tested on: sphingomyelin biosynthesis in CHO-K1 cells; assay: Sphingomyelin biosynthesis, [3H]serine pulse labeling, CHO-K1; format: cell-based, Chinese hamster; conditions: CHO-K1 cells
human cancer cell lines [10] = format: cell-based
HCT-116 p21^−/− cells [11] = conditions: cited from earlier work

C[C@@H]1[C@]2(O[C@H]3C=C4[C@@H]5CC[C@H]6Cc7nc8c(nc7C[C@]6(C)[C@H]5C[C@@H](O)[C@]4(C)[C@]31O)C[C@@H]1CC[C@H]3C4=CC[C@@H]5[C@H](C)[C@@]6(OC[C@]45C(=O)C[C@@H]3[C@@]1(C)C8)OC(C)(C)C[C@H]6O)O[C@](C)(CO)C[C@H]2O [cephalostatin 1, Cephalostatin 1]
Sensitization by OSBP shRNA knockdown (GI50 shift shOSBP vs shNT) [1]: four
GI50 (half-maximal inhibitory concentration) (human cancer cell lines [2]): nanomolar range
Ki (OSBP^M446W): 31 nM
p21^−/− selectivity of growth inhibition (HCT-116 p21^−/− versus wild-type) (HCT-116 p21^−/− cells [3]): selectively growth-inhibitory
OSBP localization (OSBP [4]): partially localize to the plasma membrane
Reduction in OSBP protein levels (OSBP [5]; 50 nM, 24 h): approximately 75%
Effect of 10 μM 25-OHC coadministration on growth inhibition (HCT-116 cells; HCT-116 cells, 250 nM cephalostatin 1 or 10 nM OSW-1): nearly complete desensitization
inhibition at 0.25 µM (HCT-116 cells; Homo sapiens, HCT-116, 48 h, read-out: Growth inhibition when administered alone): > 75%
Desensitization factor by OSBP overexpression (relative GI30) [6]: 2–5
Ki (OSBP^V582M): 31 nM
OSBP localization (OSBP [7]): dispersal or vesiculation of OSBP
Amount of CERT protein (CERT): not affected
Desensitization factor by ORP4L overexpression (relative GI30) [8]: 2–5

C[C@H](CCCC(C)(C)O)[C@H]1CC[C@H]2[C@@H]3CC=C4C[C@@H](O)CC[C@]4(C)[C@H]3CC[C@]12C [25-OHC, 25-hydroxycholesterol, reference compound]
Increase in the biosynthesis of sphingomyelin ([9]; 5 μM, 6 h): approximately four
Effect on sphingomyelin biosynthesis ([9]; GI90 dose (15 μM)): robust stimulation
Kd (OSBP^M446W): 41 nM
Effect on OSBP levels (compound alone) (OSBP [5]; 25-OHC 10 μM): did not affect OSBP levels
Kd (OSBP^V582M): 82 nM
Cytotoxicity (human cancer cell lines [10]): not cytotoxic at concentrations up to 10 μM

CC(/C=C/C=C(C)/C=C/C=C(\C)C(=O)O)=C1/C(=O)C[C@H]2[C@@]3(C)CCC(=O)C(C)(C)[C@@H]3CC[C@]12C [stellettin E]
Times more growth-inhibitory to HCT-116 p21^−/− cells than to HCT-116 wild-type cells (HCT-116 p21^−/− cells [11]): 117 times
